Assay results: ChEMBL document CHEMBL3414471 (J Med Chem, 2015)
Calls of active or inactive are those of the source. The calls are words filed in the database; no cut-off is given here.

Assays:
Salmonella typhimurium [1] = experiment: Mutagenic activity in Salmonella typhimurium TA98 at 10 to 100 uM by ames test; assay type: toxicity, organism-based; settings: salmonella enterica subsp. enterica serovar typhimurium
In short: (§1)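 Ames fluctuation test in Salmonella strains TA98, TA100, TA1535 and TA1537, with and without S9, at 10, 50 and 100 µM; scored negative or positive.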

[2] = Permeability from apical to basolateral side in human Caco2 cells at pH 7.4; assay type: ADME, cell-based; settings: caco-2, pH 7.4
In short: (§2)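 Caco-2 monolayer permeability measured A–B and B–A in pH 7.4 buffer, reported as ×10−6 cm/s; A–B/B–A ratio derived from these.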

Liver microsome = experiment: Metabolic stability in human liver microsomes; assay type: ADME
In short: (§3)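 Incubation with human or CD-1 mouse liver microsomes for 1 h; stability expressed as % parent compound remaining.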

Salmonella typhimurium [3] = experiment: Mutagenic activity in Salmonella typhimurium TA1537 at 10 to 100 uM by ames test; assay type: toxicity, organism-based; settings: salmonella enterica subsp. enterica serovar typhimurium; in short: as §1
Salmonella typhimurium [4] = experiment: Mutagenic activity in Salmonella typhimurium TA1535 at 10 to 100 uM by ames test in presence of S9 mixture; assay type: toxicity, organism-based; settings: salmonella enterica subsp. enterica serovar typhimurium; in short: as §1
[5] = target: T1, 5-hydroxytryptamine receptor 2B (Homo sapiens, UniProt P41595); experiment: Agonist activity at human 5-HT2B receptor expressed in HEK293 cells assessed as calcium flux by FLIPR assay relative to 5-HT; assay type: functional, cell-based
T1 sequence (P41595 whole entry): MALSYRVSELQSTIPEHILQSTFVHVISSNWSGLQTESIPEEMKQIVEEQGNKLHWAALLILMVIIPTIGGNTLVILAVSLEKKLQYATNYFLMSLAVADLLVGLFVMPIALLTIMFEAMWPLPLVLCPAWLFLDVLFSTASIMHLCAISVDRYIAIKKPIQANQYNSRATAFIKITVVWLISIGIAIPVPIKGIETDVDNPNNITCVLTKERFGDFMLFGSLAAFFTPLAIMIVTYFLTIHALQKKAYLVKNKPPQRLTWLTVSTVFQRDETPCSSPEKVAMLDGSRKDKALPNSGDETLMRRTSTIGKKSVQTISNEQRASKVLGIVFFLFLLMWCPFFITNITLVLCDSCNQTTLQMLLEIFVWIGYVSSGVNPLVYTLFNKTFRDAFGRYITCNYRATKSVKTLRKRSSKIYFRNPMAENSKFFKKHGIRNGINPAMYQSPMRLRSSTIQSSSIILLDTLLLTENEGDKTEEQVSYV
In short: (§4)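 Flp-In-293 cells stably expressing human 5-HT2A, 5-HT2B or 5-HT2C-INI; grown 24–48 h in DMEM/10% dialyzed FBS, plated on poly-L-Lys at 12000 cells/well in 1% dialyzed FBS for 24 h. Loaded 1 h at 37 °C with calcium dye in HBSS, 20 mM Hepes pH 7.40, 2.5 mM probenecid.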

[6] = target: T2, 5-hydroxytryptamine receptor 2C (Homo sapiens) (UniProt P28335); experiment: Agonist activity at human 5-HT2C receptor expressed in HEK293 cells assessed as calcium flux by FLIPR assay relative to 5-HT; assay type: functional, cell-based; in short: as §4
T2 sequence (whole entry): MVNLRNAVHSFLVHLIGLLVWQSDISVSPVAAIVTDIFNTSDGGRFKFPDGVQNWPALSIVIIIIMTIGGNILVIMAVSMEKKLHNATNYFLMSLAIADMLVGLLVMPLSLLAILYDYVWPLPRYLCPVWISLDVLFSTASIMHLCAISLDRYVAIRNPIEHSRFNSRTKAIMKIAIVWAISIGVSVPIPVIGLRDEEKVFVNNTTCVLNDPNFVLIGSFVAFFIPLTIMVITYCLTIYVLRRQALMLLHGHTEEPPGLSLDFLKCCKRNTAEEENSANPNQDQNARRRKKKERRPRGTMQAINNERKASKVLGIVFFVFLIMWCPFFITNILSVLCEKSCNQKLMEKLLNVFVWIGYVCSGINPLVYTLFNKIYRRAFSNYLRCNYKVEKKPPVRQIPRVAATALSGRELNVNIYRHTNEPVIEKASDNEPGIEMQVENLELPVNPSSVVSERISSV

Salmonella typhimurium [7] = experiment: Mutagenic activity in Salmonella typhimurium TA1537 at 10 to 100 uM by ames test in presence of S9 mixture; assay type: toxicity, organism-based; settings: salmonella enterica subsp. enterica serovar typhimurium; in short: as §1
[8] = target: T1, 5-hydroxytryptamine receptor 2B; experiment: Agonist activity at human 5-HT2B receptor expressed in HEK293 cells assessed as calcium flux by FLIPR assay; assay type: functional, cell-based
[9] = target: Voltage-gated inwardly rectifying potassium channel KCNH2 (Homo sapiens, UniProt Q12809); experiment: Inhibition of human ERG channel expressed in CHO cells by patch clamp method; assay type: cell-based
Chain of Voltage-gated inwardly rectifying potassium channel KCNH2 (Q12809 whole entry): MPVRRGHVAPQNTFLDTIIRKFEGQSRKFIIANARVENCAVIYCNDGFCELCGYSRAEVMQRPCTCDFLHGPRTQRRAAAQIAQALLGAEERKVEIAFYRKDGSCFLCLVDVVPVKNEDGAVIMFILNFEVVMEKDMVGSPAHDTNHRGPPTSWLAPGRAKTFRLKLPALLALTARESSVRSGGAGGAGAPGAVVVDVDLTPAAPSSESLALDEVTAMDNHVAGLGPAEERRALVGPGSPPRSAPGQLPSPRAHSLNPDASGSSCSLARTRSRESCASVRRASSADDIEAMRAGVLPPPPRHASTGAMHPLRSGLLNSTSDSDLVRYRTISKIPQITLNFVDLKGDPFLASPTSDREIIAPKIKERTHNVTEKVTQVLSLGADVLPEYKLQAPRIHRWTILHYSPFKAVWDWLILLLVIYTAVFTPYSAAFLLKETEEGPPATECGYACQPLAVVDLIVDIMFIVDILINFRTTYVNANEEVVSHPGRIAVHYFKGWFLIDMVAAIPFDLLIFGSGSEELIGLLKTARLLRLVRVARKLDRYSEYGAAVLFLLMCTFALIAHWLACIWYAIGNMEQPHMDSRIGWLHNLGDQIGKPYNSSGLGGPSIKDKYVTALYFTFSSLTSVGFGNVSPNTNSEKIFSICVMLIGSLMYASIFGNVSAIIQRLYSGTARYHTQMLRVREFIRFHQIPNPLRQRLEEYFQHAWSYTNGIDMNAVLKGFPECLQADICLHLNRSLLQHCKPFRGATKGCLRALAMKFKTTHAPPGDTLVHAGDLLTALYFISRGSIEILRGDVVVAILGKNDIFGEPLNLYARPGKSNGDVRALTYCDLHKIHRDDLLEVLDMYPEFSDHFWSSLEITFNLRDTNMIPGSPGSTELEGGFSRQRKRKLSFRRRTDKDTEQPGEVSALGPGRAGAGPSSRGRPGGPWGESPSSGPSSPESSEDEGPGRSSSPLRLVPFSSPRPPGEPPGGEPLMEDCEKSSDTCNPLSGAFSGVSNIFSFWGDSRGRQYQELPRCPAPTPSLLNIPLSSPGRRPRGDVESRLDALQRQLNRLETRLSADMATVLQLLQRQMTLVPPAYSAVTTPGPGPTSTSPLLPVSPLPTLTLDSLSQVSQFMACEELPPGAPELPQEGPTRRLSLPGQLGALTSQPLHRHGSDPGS

[10] = Plasma protein binding in human at 10 uM; assay type: ADME, cell-free
In short: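 Human plasma protein binding determined at 10 µM compound, expressed as % bound.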

[11] = target: T3, 5-hydroxytryptamine receptor 2C (Homo sapiens, UniProt P28335); experiment: Agonist activity at human 5-HT2C receptor expressed in HEK293 cells assessed as calcium flux by FLIPR assay; assay type: functional, cell-based
T3 sequence (P28335 whole entry): T2 sequence (whole entry)

Salmonella typhimurium [12] = experiment: Mutagenic activity in Salmonella typhimurium TA1535 at 10 to 100 uM by ames test; assay type: toxicity, organism-based; settings: salmonella enterica subsp. enterica serovar typhimurium; in short: as §1
Salmonella typhimurium [13] = experiment: Mutagenic activity in Salmonella typhimurium TA100 at 10 to 100 uM by ames test in presence of S9 mixture; assay type: toxicity, organism-based; settings: salmonella enterica subsp. enterica serovar typhimurium; in short: as §1
Salmonella typhimurium [14] = experiment: Mutagenic activity in Salmonella typhimurium TA100 at 10 to 100 uM by ames test; assay type: toxicity, organism-based; settings: salmonella enterica subsp. enterica serovar typhimurium; in short: as §1
[15] = target: T4, 5-hydroxytryptamine receptor 2A (Homo sapiens, UniProt P28223); experiment: Agonist activity at human 5-HT2A receptor expressed in HEK293 cells assessed as calcium flux at 10 uM by FLIPR assay; assay type: functional, cell-based
T4 sequence (P28223 whole entry): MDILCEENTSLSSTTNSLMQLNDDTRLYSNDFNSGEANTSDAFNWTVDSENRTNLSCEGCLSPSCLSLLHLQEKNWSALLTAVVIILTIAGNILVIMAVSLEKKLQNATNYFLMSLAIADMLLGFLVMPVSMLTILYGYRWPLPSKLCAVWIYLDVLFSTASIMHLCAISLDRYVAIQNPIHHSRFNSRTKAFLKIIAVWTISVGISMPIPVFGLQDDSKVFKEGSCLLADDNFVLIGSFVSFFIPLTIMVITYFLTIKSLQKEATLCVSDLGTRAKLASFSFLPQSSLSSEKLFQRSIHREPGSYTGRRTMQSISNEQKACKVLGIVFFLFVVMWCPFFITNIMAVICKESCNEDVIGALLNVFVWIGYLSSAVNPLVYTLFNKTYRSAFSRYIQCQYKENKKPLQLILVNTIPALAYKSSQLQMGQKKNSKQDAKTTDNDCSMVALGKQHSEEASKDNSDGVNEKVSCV
In short: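 Flp-In-293 cells stably expressing human 5-HT2A, 5-HT2B or 5-HT2C-INI, grown in DMEM with 10% dialyzed FBS, then plated for 24 h in 1% dialyzed FBS. Cells were loaded 1 h at 37 °C with calcium dye in Hepes-buffered HBSS, pH 7.40, containing 2.5 mM probenecid. FLIPR read 10 s baseline, then 120 s after drug addition.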

Salmonella typhimurium [16] = experiment: Mutagenic activity in Salmonella typhimurium TA98 at 10 to 100 uM by ames test in presence of S9 mixture; assay type: toxicity, organism-based; settings: salmonella enterica subsp. enterica serovar typhimurium; in short: as §1
Liver = experiment: Metabolic stability in mouse liver microsomes; assay type: ADME; in short: as §3
[17] = Permeability from basolateral to apical side in human Caco2 cells at pH 7.4; assay type: ADME, cell-based; settings: caco-2, pH 7.4; in short: as §2
CYP2C9 = CYP2C9 (Homo sapiens, UniProt P11712); experiment: Inhibition of human CYP2C9 using diclofenac as substrate at 10 uM; assay type: ADME; settings: probe diclofenac
Chain of CYP2C9 (P11712 whole entry): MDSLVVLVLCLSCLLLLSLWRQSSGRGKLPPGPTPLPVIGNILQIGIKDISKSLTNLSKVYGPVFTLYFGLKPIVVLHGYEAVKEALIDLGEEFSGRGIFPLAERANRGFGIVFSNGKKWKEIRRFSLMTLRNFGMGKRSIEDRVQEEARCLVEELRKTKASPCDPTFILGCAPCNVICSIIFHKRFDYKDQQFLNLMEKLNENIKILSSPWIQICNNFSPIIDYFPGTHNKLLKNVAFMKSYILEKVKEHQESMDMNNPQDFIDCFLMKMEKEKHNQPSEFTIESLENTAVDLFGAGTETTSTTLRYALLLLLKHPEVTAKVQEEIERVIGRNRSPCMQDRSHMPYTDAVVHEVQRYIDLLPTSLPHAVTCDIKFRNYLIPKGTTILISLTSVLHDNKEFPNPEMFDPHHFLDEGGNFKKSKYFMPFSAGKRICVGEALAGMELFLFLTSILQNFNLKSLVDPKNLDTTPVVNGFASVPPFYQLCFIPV

[18] = target: T4, 5-hydroxytryptamine receptor 2A; experiment: Agonist activity at human 5-HT2A receptor expressed in HEK293 cells assessed as calcium flux by FLIPR assay; assay type: functional, cell-based
[19] = Plasma concentration in CD1 mouse at 10 mg/kg, ip after 2 hrs; assay type: ADME, organism-based; design: dose 10 mg/kg, route intraperitoneal
In short: (§5)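 CD1 mice received a single 10 mg/kg ip dose formulated in pure water. Brain (ng/g) and plasma (ng/mL) levels were measured at 0.5 and 2 h. Brain/plasma ratio assumed a brain tissue density of 1 g/mL.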

Mus musculus = experiment: Antipsychotic activity in C57BL/6J mouse assessed as reduction of amphetamine-induced locomotor activity at 10 to 20 mg/kg, ip administered 15 mins prior to amphetamine challenge measured for 105 mins by open field test relative to vehicle-treated control; assay type: functional, organism-based
[20] = Drug uptake in CD1 mouse brain at 10 mg/kg, ip after 2 hrs; assay type: ADME, organism-based; design: dose 10 mg/kg, route intraperitoneal; settings: read-out: Drug uptake; in short: as §5
[21] = target: T4, 5-hydroxytryptamine receptor 2A; experiment: Agonist activity at human 5-HT2A receptor expressed in HEK293 cells assessed as calcium flux by FLIPR assay relative to 5-HT; assay type: functional, cell-based; in short: as §4
[22] = Drug uptake in CD1 mouse brain at 10 mg/kg, ip after 0.5 hrs; assay type: ADME, organism-based; design: dose 10 mg/kg, route intraperitoneal; settings: read-out: Drug uptake; in short: as §5
CYP2B6 = target: T5, CYP2B6 (Homo sapiens, UniProt P20813); experiment: Inhibition of human CYP2B6 using bupropion as substrate at 10 uM; assay type: ADME; settings: probe bupropion
T5 sequence (P20813 whole entry): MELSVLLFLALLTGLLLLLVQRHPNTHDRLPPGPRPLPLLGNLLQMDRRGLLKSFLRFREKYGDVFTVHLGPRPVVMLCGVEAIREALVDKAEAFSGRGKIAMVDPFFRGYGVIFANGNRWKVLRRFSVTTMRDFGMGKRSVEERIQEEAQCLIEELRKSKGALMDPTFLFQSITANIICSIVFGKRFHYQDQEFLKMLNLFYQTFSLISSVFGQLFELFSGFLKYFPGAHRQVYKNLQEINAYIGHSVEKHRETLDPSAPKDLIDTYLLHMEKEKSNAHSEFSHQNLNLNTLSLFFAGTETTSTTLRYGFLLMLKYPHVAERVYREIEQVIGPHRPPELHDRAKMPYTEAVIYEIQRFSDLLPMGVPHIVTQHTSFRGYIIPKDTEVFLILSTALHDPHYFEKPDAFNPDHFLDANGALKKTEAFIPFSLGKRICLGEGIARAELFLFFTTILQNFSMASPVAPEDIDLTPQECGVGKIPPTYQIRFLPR

CYP2C19 = CYP2C19 (Homo sapiens, UniProt P33261); experiment: Inhibition of human CYP2C19 using omeprazole as substrate at 10 uM; assay type: ADME; settings: probe omeprazole
Chain of CYP2C19 (P33261 whole entry): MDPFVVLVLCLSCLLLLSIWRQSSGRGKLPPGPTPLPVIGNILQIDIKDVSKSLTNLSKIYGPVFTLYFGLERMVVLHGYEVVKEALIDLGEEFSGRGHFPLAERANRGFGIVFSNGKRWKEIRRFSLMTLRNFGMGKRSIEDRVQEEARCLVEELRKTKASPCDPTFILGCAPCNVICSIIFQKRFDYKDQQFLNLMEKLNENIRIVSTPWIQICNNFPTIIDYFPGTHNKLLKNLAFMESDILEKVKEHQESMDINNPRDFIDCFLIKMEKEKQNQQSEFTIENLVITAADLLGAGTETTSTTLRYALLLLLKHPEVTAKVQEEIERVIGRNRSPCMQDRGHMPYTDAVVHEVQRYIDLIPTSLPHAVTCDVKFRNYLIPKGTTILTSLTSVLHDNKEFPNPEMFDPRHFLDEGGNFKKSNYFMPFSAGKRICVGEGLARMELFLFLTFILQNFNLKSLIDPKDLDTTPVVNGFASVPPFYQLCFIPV

[23] = Plasma concentration in CD1 mouse at 10 mg/kg, ip after 0.5 hrs; assay type: ADME, organism-based; design: dose 10 mg/kg, route intraperitoneal; in short: as §5
CYP3A = CYP3A (Homo sapiens, UniProt P08684+P20815+P24462+Q9HB55); experiment: Inhibition of human CYP3A using midazolam as substrate at 10 uM; assay type: ADME; settings: probe midazolam
In short: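 Human liver microsomes, test compound at 10 µM, midazolam as CYP3A substrate; percent inhibition reported; run by a contract lab.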

CYP2D6 = CYP2D6 (Homo sapiens, UniProt P10635); experiment: Inhibition of human CYP2D6 using dextromethorphan as substrate at 10 uM; assay type: ADME; settings: probe dextromethorphan
Chain of CYP2D6 (P10635 whole entry): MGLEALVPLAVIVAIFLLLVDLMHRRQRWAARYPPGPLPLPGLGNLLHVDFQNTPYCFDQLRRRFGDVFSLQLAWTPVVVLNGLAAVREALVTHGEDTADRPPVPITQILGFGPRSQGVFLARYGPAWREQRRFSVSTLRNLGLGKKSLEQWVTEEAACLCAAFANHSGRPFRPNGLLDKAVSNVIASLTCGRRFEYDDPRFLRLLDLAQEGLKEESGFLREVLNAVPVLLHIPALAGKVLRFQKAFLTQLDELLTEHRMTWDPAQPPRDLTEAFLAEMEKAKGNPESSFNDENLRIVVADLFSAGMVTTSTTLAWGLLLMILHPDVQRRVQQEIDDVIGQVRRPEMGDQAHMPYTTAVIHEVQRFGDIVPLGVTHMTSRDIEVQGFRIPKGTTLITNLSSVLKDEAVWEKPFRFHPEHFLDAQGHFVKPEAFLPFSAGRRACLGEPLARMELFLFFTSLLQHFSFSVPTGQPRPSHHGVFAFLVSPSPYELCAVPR

Structure (SMILES)	Activity (Salmonella typhimurium [1])	permeability [2]	Stability (Liver microsome)	Activity (Salmonella typhimurium [3])	Activity (Salmonella typhimurium [4])	Emax [5]	Emax [6]	Activity (Salmonella typhimurium [7])	EC50 [8]	PPB [10]	EC50 [11]	Activity (Salmonella typhimurium [12])	Activity (Salmonella typhimurium [13])	Activity (Salmonella typhimurium [14])	Activity (Salmonella typhimurium [16])	Stability (Liver)	permeability [17]	further results
C=CCOc1ccc(Cl)cc1[C@H]1C[C@@H]1CN.O=C(O)C(F)(F)F	Non-toxic	35.6 ×10⁻⁶ cm/s	52%	Non-toxic	Non-toxic	32%	80%	Non-toxic	2210 nM	75%	60 nM	Non-toxic	Non-toxic	Non-toxic	Non-toxic	60%	9.8 ×10⁻⁶ cm/s	IC50 [9]: 270 nM; Activity [15]: inactive
Cl.NC[C@H]1C[C@@H]1c1cc(Cl)ccc1OCCF	Non-toxic	35.5 ×10⁻⁶ cm/s	95%	Non-toxic	Non-toxic	31%	86%	Non-toxic	632 nM	57%	32 nM	Non-toxic	Non-toxic	Non-toxic	Non-toxic	74%	17.5 ×10⁻⁶ cm/s	inhibition at 10 µM (CYP2C9): 33%; EC50 [18]: 1480 nM; concentration at 2 h [19]: 874 ng/mL; Activity (Mus musculus): Active; concentration at 2 h [20]: 13400 ng/g; Emax [21]: 35%; concentration at 0.5 h [22]: 12800 ng/g; inhibition at 10 µM (CYP2B6): 58%; inhibition at 10 µM (CYP2C19): 21%; concentration at 0.5 h [23]: 1200 ng/mL; inhibition at 10 µM (CYP3A): 22%; inhibition at 10 µM (CYP2D6): 79%
